Laboratory results published in ChEMBL document CHEMBL3227924, “Pharmacologically active sulfoximides: 5-hexyl-7-)S-methylsulfonimidoly) xanthone-2-carboxylic acid, a potent antiallergic agent” (1979).
The source made the active and inactive calls. No cut-off for these calls is given here.

Tests used:
Type in all cases: functional
Rattus norvegicus [1] = test: Antiallergic activity in iv dosed ovalbumin-sensitized CFHB rat assessed as inhibition of passive cutaneous anaphylaxis after 30 mins by Evans blue staining; settings: 0.5 h
Summary of the method: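 Rats passively sensitized with 0.1 mL of 1:25 donor anti-ovalbumen serum (IgE plus IgG) at four dorsal sites, then challenged iv 72 h later with ovalbumen 1 mg plus 1% Evans blue (0.5 mL). Compound in Tris buffer/saline given iv 30 s before challenge at ≥3 doses, ≥7 rats per group. Blue spots scored 0–4 at 30 min. ED50 read from the dose–response curve of % inhibition versus controls.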

Rattus norvegicus [2] = test: Antiallergic activity in po dosed ovalbumin-sensitized CFHB rat assessed as inhibition of passive cutaneous anaphylaxis after 30 mins by Evans blue staining
Rattus norvegicus [3] = test: Antiallergic activity in ovalbumin-sensitized CFHB rat assessed as inhibition of passive cutaneous anaphylaxis at 10 mg/kg, iv after 30 mins by Evans blue staining
Summary of the method: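 Sensitized with diluted (1:25) donor serum at four back sites. Challenge came 72 h later, iv, with ovalbumen 1 mg and 1% Evans blue 0.5 mL. Compound dissolved in Tris buffer, diluted in saline, and injected iv 30 s pre-challenge. Groups had at least seven rats, with matched controls. Skin spots were scored 0–4 for severity and area after 30 min. % inhibition came from the test versus control score difference.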

`CCCCCOc1cc(S(C)(=N)=O)cc2c(=O)c3cc(C(=O)O)ccc3oc12` (stereo not drawn) gave an ED50 (Rattus norvegicus [1]) of 0.005 mg/kg and an ED50 (Rattus norvegicus [2]; 0.5 h) of 1.62 mg/kg.

With `O=C([O-])c1cc(=O)c2c(OCC(O)COc3cccc4oc(C(=O)[O-])cc(=O)c34)cccc2o1.[Na+].[Na+]` [CROMOLYN SODIUM] the ED50 (Rattus norvegicus [1]) was 1.21 mg/kg and the ED50 (Rattus norvegicus [2]) was “inactive”.

Compound `CS(=O)(=NC(=O)c1ccccc1)c1ccc2oc3ccc(C(=O)O)cc3c(=O)c2c1` (stereo not drawn) has an ED50 (Rattus norvegicus [1]) of 0.68 mg/kg.

Compound `CS(=O)(=NC(N)=O)c1ccc2oc3ccc(C(=O)O)cc3c(=O)c2c1` (stereo not drawn) has an ED50 (Rattus norvegicus [1]) of 0.11 mg/kg and an ED50 (Rattus norvegicus [2]; 0.5 h) of 8.6 mg/kg.

`CS(=N)(=O)c1ccc2oc3ccccc3c(=O)c2c1` (stereo not drawn) was tested, and the inhibition (Rattus norvegicus [3]) was “inactive”.

Work on `CCCCCCc1cc(S(C)(=O)=NC(N)=O)cc2c(=O)c3cc(C(=O)O)ccc3oc12` (stereo not drawn) yielded an ED50 (Rattus norvegicus [1]) of 0.009 mg/kg.

For `Cc1ccc(S(=O)(=O)/N=S(\C)c2ccc3oc4ccc(C(=O)O)cc4c(=O)c3c2)cc1` (stereo not drawn), the ED50 (Rattus norvegicus [1]) was 0.43 mg/kg.

For `CCOC(=O)N=S(C)(=O)c1ccc2oc3ccc(C(=O)O)cc3c(=O)c2c1` (stereo not drawn), the inhibition in vivo at 10 mg/kg (Rattus norvegicus [3]; 0.5 h) was 89%.

For `CCCCCCc1cc(S(C)(=N)=O)cc2c(=O)c3cc(C(=O)O)ccc3oc12` (stereo not drawn) [SUDEXANOX], the ED50 (Rattus norvegicus [1]) was 0.005 mg/kg and the ED50 (Rattus norvegicus [2]; 0.5 h) was 0.19 mg/kg.

`Cc1ccc(S(=O)(=O)N=S(C)(=O)c2ccc3oc4ccc(C(=O)O)cc4c(=O)c3c2)cc1` (stereo not drawn) showed an ED50 (Rattus norvegicus [1]) of 3.93 mg/kg.

`CS(=N)(=O)c1ccc2oc3ccc(C(=O)O)cc3c(=O)c2c1` (stereo not drawn) showed an ED50 (Rattus norvegicus [1]) of 0.033 mg/kg and an ED50 (Rattus norvegicus [2]; 0.5 h) of 2.72 mg/kg.

In the case of `CCOC(=O)C1=CN=S(=O)(c2ccc3oc4ccc(C(=O)O)cc4c(=O)c3c2)C=C1O` (stereo not drawn), the inhibition (Rattus norvegicus [3]) is reported as “inactive”.

For `CC(=O)N=S(C)(=O)c1ccc2oc3ccc(C(=O)O)cc3c(=O)c2c1` (stereo not drawn), the ED50 (Rattus norvegicus [1]) was 0.065 mg/kg.
